High-throughput results as filed in PubChem.
FXIa inh = factor XIa (human) inhibition; inhibition, % at 5 µM; actives 0.14% (n = 220,000); P03951; purified FXIa, Boc-Glu-Ala-Arg-AMC fluorogenic substrate; AID 798;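 active = inhibition of at least 40%; inactive = inhibition below 40%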;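 note: fluorescence of freed AMC excited at 355 nm; 0% = enzyme without compound and 100% = no enzyme blank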
Target sequence (P03951 19-387 limits assumed): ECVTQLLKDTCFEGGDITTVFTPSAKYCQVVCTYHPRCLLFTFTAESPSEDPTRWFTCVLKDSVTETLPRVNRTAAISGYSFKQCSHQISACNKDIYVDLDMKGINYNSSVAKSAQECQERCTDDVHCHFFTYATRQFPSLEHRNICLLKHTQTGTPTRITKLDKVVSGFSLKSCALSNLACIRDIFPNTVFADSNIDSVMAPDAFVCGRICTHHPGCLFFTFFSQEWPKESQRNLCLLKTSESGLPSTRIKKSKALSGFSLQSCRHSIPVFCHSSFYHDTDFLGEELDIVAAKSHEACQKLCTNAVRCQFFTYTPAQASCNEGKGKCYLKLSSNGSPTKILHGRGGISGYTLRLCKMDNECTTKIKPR
Target sequence (P03951 388-625 limits assumed): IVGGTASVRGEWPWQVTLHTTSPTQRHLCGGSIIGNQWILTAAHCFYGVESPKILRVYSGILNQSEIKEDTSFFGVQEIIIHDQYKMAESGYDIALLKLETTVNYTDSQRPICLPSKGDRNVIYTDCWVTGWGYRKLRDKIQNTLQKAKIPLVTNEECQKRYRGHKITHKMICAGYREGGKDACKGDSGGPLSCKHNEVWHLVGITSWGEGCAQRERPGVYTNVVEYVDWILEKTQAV
Furin inh = inhibitors of human furin; P09958; purified furin, fluorogenic substrate cleavage; inhibition, % at 20 µM or 30 µM; actives 0.061% (n = 220,000); AID 463115; in the data active = inhibition above about 25%
FXIIa inh = factor XIIa (human) inhibition | inhibition, % at 5 µM | P00748 | purified FXIIa, Boc-QGR-AMC fluorogenic substrate, 2 h | actives 0.3% (n = 220,000) | AID 800; in the data active = inhibition above about 40%;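 note: 0% = enzyme with no compound and 100% = blank without enzyme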
KLK5 inh = blocks human kallikrein 5 protease activity | Q9Y337 | recombinant hK5, fluorogenic AMC substrate cleavage | inhibition, % at 5 µM | actives 0.59% (n = 210,000) | AID 873;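 active = inhibition of 40% or more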;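 note: 0% = enzyme controls without compound and 100% = no-enzyme blanks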
Thrombin inh = inhibitors of human thrombin; P00734; alpha-thrombin, Boc-VPR-AMC fluorogenic substrate cleavage; inhibition, % at 5 µM; actives 0.26% (n = 220,000); AID 1046;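 active = inhibition at or above 40%; inactive = inhibition below 40%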;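 note: 0% = enzyme with no compound and 100% = wells without enzyme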
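Test system: human alpha-thrombin; medium: pH 7.5 Tris-saline with Tween 20; times: reaction at room temperature; signal: AMC fluorescence at 355 nm excitation and 460 nm emission; also added: Boc-VPR-AMC substrate, 15 µM final; dosing: one concentration per compound, 5 µM, with 0.2% DMSO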
Active calls of the source: *. Most compounds without a hit are left out; they make up all but 1.1% or so of the library.

How did CC(=O)N1CCC(N2CCN(c3ccccc3F)CC2)CC1 do in these assays?
FXIa inh: 32; Furin inh: -8; FXIIa inh: 60*; KLK5 inh: 7; Thrombin inh: 1

How did Cc1cc(C)cc(NC(=O)CSc2nnc(-c3ccccc3C)o2)c1 do in these assays?
FXIa inh: 6; Furin inh: -14; FXIIa inh: -5; KLK5 inh: 54*; Thrombin inh: 17

Results for Cc1nn2c3ccccc3nc2n(Cc2ccccc2)c1=O ?
Furin inh: 26*

What do the screens show for `O=[N+]([O-])c1ccc(N2CCCC2)cc1NC1CC1`?
FXIa inh: 9; Furin inh: -1; FXIIa inh: 9; KLK5 inh: 44*; Thrombin inh: 12

What do the screens show for `CCOC(=O)Nc1nn(-c2ccc(C)cc2)c(=O)c(C#N)c1C`?
FXIa inh: -4; Furin inh: -23; FXIIa inh: 0; KLK5 inh: -12; Thrombin inh: 0

Results for CCC(=O)n1nc(-c2ccccc2)nc1NCc1ccccc1 ?
FXIa inh: 0; Furin inh: -15; FXIIa inh: 9; KLK5 inh: -4

Results for Cc1ccccc1NC(=O)CSc1nc2ccccc2o1 ?
FXIa inh: 15; Furin inh: 0; FXIIa inh: 5; KLK5 inh: 51*; Thrombin inh: 15

How did O=C(COc1cc(O)c2c(=O)c3ccccc3oc2c1)OCc1ccccc1 do in these assays?
FXIa inh: -2; Furin inh: -23; FXIIa inh: 5; KLK5 inh: -1; Thrombin inh: -2

How did N=c1n(CCCOc2ccccc2Cl)c2ccccc2n1CC(N)=O do in these assays?
FXIa inh: -2; Furin inh: -16; FXIIa inh: 3; KLK5 inh: -1; Thrombin inh: -4

Results for COc1ccc(NC(=O)c2cccnc2N2CCCC2)cc1 ?
FXIa inh: 2; Furin inh: -23; FXIIa inh: 4; KLK5 inh: 59*; Thrombin inh: 25

What do the screens show for `COc1cccc(NC(=O)COc2ccc(S(=O)(=O)NC(C)C)cc2)c1`?
FXIa inh: 16; Furin inh: -12; FXIIa inh: 21; KLK5 inh: 51*; Thrombin inh: 31

Results for CCSc1nc2ccccc2c(=O)n1CCc1ccc(OC)c(OC)c1 ?
FXIa inh: 3; Furin inh: -24; FXIIa inh: 11; KLK5 inh: 2; Thrombin inh: 1

How did O=C(Nc1ccc(Cc2ccncc2)cc1)c1ccco1 do in these assays?
FXIa inh: 31; Furin inh: -19; FXIIa inh: 18; KLK5 inh: 70*; Thrombin inh: 40*

Results for CC(C)Cc1cc(C(=O)NCc2cccs2)no1 ?
FXIa inh: 8; Furin inh: -17; FXIIa inh: 8; KLK5 inh: 55*; Thrombin inh: 21

What do the screens show for `Cc1ccc(-c2nc(CS(=O)(=O)CC(=O)N3CCCCCC3)c(C)o2)cc1`?
FXIa inh: 0; Furin inh: -21; FXIIa inh: 8; KLK5 inh: 1; Thrombin inh: -2

How did O=C(NCCSc1ccccc1)c1ccc(Br)cc1 do in these assays?
FXIa inh: -2; Furin inh: -22; FXIIa inh: 11; KLK5 inh: -6; Thrombin inh: -8

Results for CC1CCN(C(=O)CNC(=O)c2cccc(OC(F)F)c2)CC1 ?
FXIa inh: -8; Furin inh: -20; FXIIa inh: 3; KLK5 inh: -14; Thrombin inh: -3

How did O=C1CCC(C(=O)OCc2cc(=O)oc3ccc4ccccc4c23)=NN1 do in these assays?
FXIa inh: -2; Furin inh: -32; FXIIa inh: 4; KLK5 inh: -6; Thrombin inh: 2

What do the screens show for `COc1ccc(OC)c(C2CC(c3c(-c4ccccc4)c4cc(Cl)ccc4[nH]c3=O)=NN2S(C)(=O)=O)c1` (stereo not drawn)?
FXIa inh: 0; Furin inh: 1; FXIIa inh: 8; KLK5 inh: 42*; Thrombin inh: 3

How did Brc1ccc(/C=N/n2cnnc2)s1 do in these assays?
FXIa inh: -1; Furin inh: -13; FXIIa inh: 6; KLK5 inh: 2; Thrombin inh: -2

What do the screens show for `Cc1ccc(C)c(Cc2c(C)nc3c(C(=O)N4CCOCC4)cnn3c2C)c1`?
FXIa inh: -11; Furin inh: -34; FXIIa inh: -2; KLK5 inh: 19; Thrombin inh: -2
